Active and inactive are the calls of the source. The rule behind the calls is not given here.
Legend:
[1] = molecular target: T1, Metabotropic glutamate receptor 3 (Homo sapiens, UniProt Q14832); assay: Agonist activity at human mGluR3 assessed as effect on cAMP production in RGT cells; type: functional, cell-based
In short: (§1)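 cAMP second-messenger responses measured in RGT cells. These are non-neuronal AV12-664 cells coexpressing the glutamate transporter GLAST, to minimize glutamate activity, plus the recombinant human receptor (mGlu2, mGlu3 or mGlu8). Agonist EC50 determined.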

[2] = molecular target: T1, Metabotropic glutamate receptor 3; assay: Displacement of [3H]LY341495 from human recombinant mGluR3 in RGT cells; type: cell-based
In short: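 Radioligand binding on membranes carrying recombinant human mGlu2 or mGlu3, displacing the antagonist [3H]LY341495. Ki was calculated from IC50 by the Cheng-Prusoff equation. Values are the mean of at least three separate experiments.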

[3] = molecular target: T2, Metabotropic glutamate receptor 2 (Homo sapiens, UniProt Q14416); assay: Agonist activity at human mGluR2 assessed as effect on cAMP production in RGT cells; type: functional, cell-based; in short: as §1
[4] = molecular target: Metabotropic glutamate receptor 8 (Homo sapiens, UniProt O00222); assay: Agonist activity at human mGluR8 assessed as effect on cAMP production in RGT cells; type: functional, cell-based; in short: as §1
[5] = molecular target: T2, Metabotropic glutamate receptor 2; assay: Displacement of [3H]LY341495 from human recombinant mGluR2 in RGT cells; type: cell-based
[6] = molecular target: Metabotropic glutamate receptor 1 (Homo sapiens) (UniProt Q13255); assay: Agonist activity at human mGluR1a assessed as effect on cAMP production in RGT cells upto 100 uM; type: functional, cell-based
In short: (§2)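 Compounds were tested at concentrations up to 100 µM for agonist or antagonist effects. Assays used RGT cells, which are AV12-664 cells coexpressing GLAST and recombinant human mGlu1a, mGlu5a, mGlu4a or mGlu7a.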

[7] = system: Rattus norvegicus; assay: Impairment of rotarod performance in Sprague-Dawley rat at 3 mg/kg, po after 2 hrs; type: functional, organism-based; parameters: dose 3 mg/kg
In short: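 Fasted Sprague-Dawley rats were trained on a rotorod at 4 rpm over four trials. Rats holding on for 60 s were retested 30 min before dosing, then given oral drug or vehicle. They were tested again 2 h later for up to 60 s. Read-out is mean seconds on the rod, n=8 per group.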

[8] = molecular target: Metabotropic glutamate receptor 4 (Homo sapiens) (UniProt Q14833); assay: Agonist activity at human mGluR4a assessed as effect on cAMP production in RGT cells upto 100 uM; type: functional, cell-based; in short: as §2
[9] = molecular target: Metabotropic glutamate receptor 7 (Homo sapiens) (UniProt Q14831); assay: Agonist activity at human mGluR7a assessed as effect on cAMP production in RGT cells upto 100 uM; type: functional, cell-based; in short: as §2
[10] = molecular target: Metabotropic glutamate receptor 5 (Homo sapiens) (UniProt P41594); assay: Antagonist activity against human mGluR5a assessed as effect on cAMP production in RGT cells upto 100 uM; type: functional, cell-based; in short: as §2
[11] = molecular target: Metabotropic glutamate receptor 4 (Homo sapiens) (UniProt Q14833); assay: Antagonist activity against human mGluR4a assessed as effect on cAMP production in RGT cells upto 100 uM; type: functional, cell-based; in short: as §2
[12] = molecular target: Metabotropic glutamate receptor 5 (Homo sapiens) (UniProt P41594); assay: Agonist activity at human mGluR5a assessed as effect on cAMP production in RGT cells upto 100 uM; type: functional, cell-based; in short: as §2
[13] = molecular target: Metabotropic glutamate receptor 1 (Homo sapiens) (UniProt Q13255); assay: Antagonist activity against human mGluR1a assessed as effect on cAMP production in RGT cells upto 100 uM; type: functional, cell-based; in short: as §2
[14] = molecular target: Metabotropic glutamate receptor 7 (Homo sapiens) (UniProt Q14831); assay: Antagonist activity against human mGluR7a assessed as effect on cAMP production in RGT cells upto 100 uM; type: functional, cell-based; in short: as §2
[15] = system: Rattus norvegicus; assay: Cmax in Fischer 344 rat at 10 mg/kg, po; type: ADME, organism-based; parameters: dose 10 mg/kg, route oral; settings: in vivo
In short: (§3)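 Male Fischer 344 rats fasted overnight, food returned 4 h post dose, water ad libitum. Doses were in water brought to pH 7 with NaOH, given i.v. (2.5 or 10 mg/kg) or p.o. (10 mg/kg). Nine rats per dose group, three per time point, with blood taken over 0.08–24 h. Plasma measured by LC/MS/MS.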

[16] = system: Rattus norvegicus; assay: Reduction of PCP-induced ambulations in Sprague-Dawley rat at 3 mg/kg, po; type: functional; parameters: scale not given: the % may be the effect or the level left
In short: (§4)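 Male Sprague-Dawley rats (225-274 g) fasted 12-18 h and habituated 30 min to the test cage. Test drug or vehicle was given orally 2 h before PCP (5 mg/kg s.c.) or 0.9% NaCl. Horizontal photobeam breaks were counted over 60 min, n=8-13 per group.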

[17] = AUC (0-24h) in Fischer 344 rat at 10 mg/kg, iv; type: ADME, organism-based; parameters: time < 24 hr, dose 10 mg/kg, route intravenous; settings: plasma; in short: as §3
[18] = Plasma concentration in rat at 10 mg/kg, po after 24 hrs; type: ADME, organism-based; parameters: dose 10 mg/kg, route oral
In short: (§5)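 Plasma levels in fasted male Fischer 344 rats after a 10 mg/kg oral dose in pH 7 water (NaOH), quantified by positive-ion electrospray LC/MS/MS. Main protocol sampled at 0.08/0.25–24 h, n=3 rats per time point. A variant oral-only arm used n=6 rats with samples at 0.5, 1, 2, 3, 4 and 6 h.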

[19] = system: Rattus norvegicus; assay: AUC (0-24h) in Fischer 344 rat at 10 mg/kg, po; type: ADME, organism-based, Plasma; parameters: time < 24 hr, dose 10 mg/kg, route oral; settings: rat, in vivo, 24 h; in short: as §3
[20] = system: Rattus norvegicus; assay: Plasma concentration in Fischer 344 rat at 10 mg/kg, po after 3 hrs; type: ADME, organism-based; parameters: dose 10 mg/kg, route oral; settings: in vivo; in short: as §5
[21] = Plasma concentration in Fischer 344 rat at 10 mg/kg, po after 8 hrs; type: ADME, organism-based; parameters: dose 10 mg/kg, route oral; in short: as §5
[22] = Plasma concentration in Fischer 344 rat at 10 mg/kg, po after 16 hrs; type: ADME, organism-based; parameters: dose 10 mg/kg, route oral; in short: as §5
[23] = system: Rattus norvegicus; assay: Cmax in Fischer 344 rat at 10 mg/kg, iv; type: ADME, organism-based; parameters: dose 10 mg/kg, route intravenous; settings: in vivo; in short: as §3
[24] = system: Rattus norvegicus; assay: Plasma concentration in Fischer 344 rat at 10 mg/kg, po after 6 hrs; type: ADME, organism-based; parameters: dose 10 mg/kg, route oral; settings: in vivo; in short: as §5
[25] = system: Rattus norvegicus; assay: Inhibition of PCP-induced ambulations in Sprague-Dawley rat after oral administration; type: functional; in short: as §4
[26] = system: Rattus norvegicus; assay: Plasma concentration in Fischer 344 rat at 10 mg/kg, po after 2 hrs; type: ADME, organism-based; parameters: dose 10 mg/kg, route oral; settings: in vivo; in short: as §5
[27] = system: Rattus norvegicus; assay: Reduction of PCP-induced ambulations in Sprague-Dawley rat at 10 mg/kg, po; type: functional; parameters: scale not given: the % may be the effect or the level left; in short: as §4
[28] = (§6) Tmax in Fischer 344 rat at 10 mg/kg, po; type: ADME, organism-based; parameters: dose 10 mg/kg, route oral; settings: Fischer 344, rat, in vivo; in short: as §3
[29] = system: Rattus norvegicus; assay: Plasma concentration in Fischer 344 rat at 10 mg/kg, po after 0.5 hrs; type: ADME, organism-based; parameters: dose 10 mg/kg, route oral; settings: in vivo; in short: as §5
[30] = Tmax in Fischer 344 rat at 10 mg/kg, iv; type: ADME, organism-based; parameters: dose 10 mg/kg, route intravenous; settings: in vivo; in short: as §3
[31] = system: Rattus norvegicus; assay: Plasma concentration in Fischer 344 rat at 10 mg/kg, po after 1 hrs; type: ADME, organism-based; parameters: dose 10 mg/kg, route oral; settings: in vivo; in short: as §5
[32] = Oral bioavailability in Fischer 344 rat at 10 mg/kg, po; type: ADME, organism-based; settings: in vivo; in short: as §3
[33] = system: Rattus norvegicus; assay: Plasma concentration in Fischer 344 rat at 10 mg/kg, po after 4 hrs; type: ADME, organism-based; parameters: dose 10 mg/kg, route oral; settings: in vivo; in short: as §5
[34] = system: Rattus norvegicus; assay: as §6; type: ADME, organism-based; parameters: dose 10 mg/kg, route oral; settings: rat, in vivo; in short: as §3

Sequence of Metabotropic glutamate receptor 5 (Homo sapiens) (P41594 21-1212 limits assumed): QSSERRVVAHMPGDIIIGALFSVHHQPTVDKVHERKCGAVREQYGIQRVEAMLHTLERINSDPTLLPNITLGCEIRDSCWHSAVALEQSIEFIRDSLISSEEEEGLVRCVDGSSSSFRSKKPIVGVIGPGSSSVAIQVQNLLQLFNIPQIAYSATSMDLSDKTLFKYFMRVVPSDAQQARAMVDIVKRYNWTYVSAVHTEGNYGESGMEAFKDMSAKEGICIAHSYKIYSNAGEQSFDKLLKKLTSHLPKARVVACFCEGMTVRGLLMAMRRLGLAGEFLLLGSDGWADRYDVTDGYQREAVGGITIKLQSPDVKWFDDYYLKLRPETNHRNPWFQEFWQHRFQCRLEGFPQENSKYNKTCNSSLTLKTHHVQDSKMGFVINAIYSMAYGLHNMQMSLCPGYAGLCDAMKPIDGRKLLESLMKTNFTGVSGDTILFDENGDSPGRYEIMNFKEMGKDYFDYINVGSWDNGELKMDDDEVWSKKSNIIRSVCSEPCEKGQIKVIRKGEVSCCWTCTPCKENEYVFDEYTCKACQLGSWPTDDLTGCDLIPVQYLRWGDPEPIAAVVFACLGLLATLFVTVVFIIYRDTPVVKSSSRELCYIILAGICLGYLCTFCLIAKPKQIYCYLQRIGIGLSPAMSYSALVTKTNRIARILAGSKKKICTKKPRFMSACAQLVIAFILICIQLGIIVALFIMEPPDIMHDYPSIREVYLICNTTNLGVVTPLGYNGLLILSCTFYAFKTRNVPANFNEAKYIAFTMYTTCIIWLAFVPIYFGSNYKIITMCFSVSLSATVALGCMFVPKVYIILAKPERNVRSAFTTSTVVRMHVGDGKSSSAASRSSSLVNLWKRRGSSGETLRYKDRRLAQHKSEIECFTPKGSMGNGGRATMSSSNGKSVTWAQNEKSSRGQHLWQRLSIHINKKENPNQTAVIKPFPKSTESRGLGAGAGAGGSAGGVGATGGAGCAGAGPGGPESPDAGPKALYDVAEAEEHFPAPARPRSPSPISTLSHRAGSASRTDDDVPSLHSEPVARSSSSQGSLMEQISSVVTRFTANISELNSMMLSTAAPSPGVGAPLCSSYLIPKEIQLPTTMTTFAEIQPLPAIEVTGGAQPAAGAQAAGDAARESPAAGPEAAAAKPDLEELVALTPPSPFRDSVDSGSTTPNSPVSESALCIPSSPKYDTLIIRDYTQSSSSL
T1 sequence (Q14832 whole entry): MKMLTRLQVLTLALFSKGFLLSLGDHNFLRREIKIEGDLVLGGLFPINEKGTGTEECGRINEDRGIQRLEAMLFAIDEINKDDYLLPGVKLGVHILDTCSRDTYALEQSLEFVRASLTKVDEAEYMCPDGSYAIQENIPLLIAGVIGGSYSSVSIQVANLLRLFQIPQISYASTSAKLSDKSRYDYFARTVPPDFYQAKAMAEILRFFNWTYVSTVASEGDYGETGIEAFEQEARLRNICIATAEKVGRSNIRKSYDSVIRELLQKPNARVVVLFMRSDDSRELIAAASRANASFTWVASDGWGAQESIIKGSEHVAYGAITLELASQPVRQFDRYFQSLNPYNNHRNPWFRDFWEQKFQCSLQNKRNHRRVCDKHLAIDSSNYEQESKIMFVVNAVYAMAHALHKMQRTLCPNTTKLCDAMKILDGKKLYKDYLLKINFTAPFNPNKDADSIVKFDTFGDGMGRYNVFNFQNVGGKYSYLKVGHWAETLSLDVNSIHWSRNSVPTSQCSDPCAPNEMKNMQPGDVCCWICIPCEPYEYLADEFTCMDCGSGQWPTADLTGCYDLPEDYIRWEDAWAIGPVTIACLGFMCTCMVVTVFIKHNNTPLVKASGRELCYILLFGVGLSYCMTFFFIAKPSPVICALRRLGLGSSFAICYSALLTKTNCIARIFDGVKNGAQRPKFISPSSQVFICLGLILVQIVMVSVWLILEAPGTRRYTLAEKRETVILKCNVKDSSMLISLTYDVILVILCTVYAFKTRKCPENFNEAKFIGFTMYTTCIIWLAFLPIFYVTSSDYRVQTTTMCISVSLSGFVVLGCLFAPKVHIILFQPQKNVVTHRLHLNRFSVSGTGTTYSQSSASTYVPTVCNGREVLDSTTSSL
Sequence of Metabotropic glutamate receptor 1 (Homo sapiens) (Q13255 19-1194 limits assumed): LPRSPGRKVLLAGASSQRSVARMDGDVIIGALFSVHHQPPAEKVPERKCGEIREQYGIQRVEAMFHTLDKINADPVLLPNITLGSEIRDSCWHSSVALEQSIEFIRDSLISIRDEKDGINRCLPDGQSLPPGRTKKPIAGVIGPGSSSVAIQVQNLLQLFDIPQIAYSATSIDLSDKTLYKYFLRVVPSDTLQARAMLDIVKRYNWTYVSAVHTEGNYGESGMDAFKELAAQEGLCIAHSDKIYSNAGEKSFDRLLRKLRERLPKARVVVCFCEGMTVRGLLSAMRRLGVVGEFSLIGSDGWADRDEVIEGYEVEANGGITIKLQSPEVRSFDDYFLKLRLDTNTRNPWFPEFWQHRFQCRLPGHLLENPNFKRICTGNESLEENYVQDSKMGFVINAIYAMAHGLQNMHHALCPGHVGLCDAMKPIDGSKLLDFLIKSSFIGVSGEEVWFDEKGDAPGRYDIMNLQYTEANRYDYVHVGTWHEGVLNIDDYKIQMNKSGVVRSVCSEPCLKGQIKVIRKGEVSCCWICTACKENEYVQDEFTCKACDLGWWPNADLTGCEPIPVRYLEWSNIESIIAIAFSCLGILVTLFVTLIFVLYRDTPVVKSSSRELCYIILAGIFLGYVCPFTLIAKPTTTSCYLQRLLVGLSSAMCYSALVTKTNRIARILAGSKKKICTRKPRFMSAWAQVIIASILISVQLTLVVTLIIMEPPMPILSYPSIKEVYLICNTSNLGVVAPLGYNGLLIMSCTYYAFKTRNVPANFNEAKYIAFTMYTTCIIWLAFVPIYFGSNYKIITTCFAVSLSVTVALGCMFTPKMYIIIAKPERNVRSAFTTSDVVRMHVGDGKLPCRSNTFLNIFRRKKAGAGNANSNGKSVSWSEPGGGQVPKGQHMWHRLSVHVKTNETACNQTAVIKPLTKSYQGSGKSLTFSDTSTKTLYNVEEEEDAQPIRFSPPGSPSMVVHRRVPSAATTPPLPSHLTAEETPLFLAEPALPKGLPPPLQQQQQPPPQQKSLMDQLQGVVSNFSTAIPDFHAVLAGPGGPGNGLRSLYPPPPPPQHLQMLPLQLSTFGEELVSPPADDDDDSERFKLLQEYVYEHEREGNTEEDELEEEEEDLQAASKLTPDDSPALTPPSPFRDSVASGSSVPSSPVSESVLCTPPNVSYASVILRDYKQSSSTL
Sequence of Metabotropic glutamate receptor 4 (Homo sapiens) (Q14833 whole entry): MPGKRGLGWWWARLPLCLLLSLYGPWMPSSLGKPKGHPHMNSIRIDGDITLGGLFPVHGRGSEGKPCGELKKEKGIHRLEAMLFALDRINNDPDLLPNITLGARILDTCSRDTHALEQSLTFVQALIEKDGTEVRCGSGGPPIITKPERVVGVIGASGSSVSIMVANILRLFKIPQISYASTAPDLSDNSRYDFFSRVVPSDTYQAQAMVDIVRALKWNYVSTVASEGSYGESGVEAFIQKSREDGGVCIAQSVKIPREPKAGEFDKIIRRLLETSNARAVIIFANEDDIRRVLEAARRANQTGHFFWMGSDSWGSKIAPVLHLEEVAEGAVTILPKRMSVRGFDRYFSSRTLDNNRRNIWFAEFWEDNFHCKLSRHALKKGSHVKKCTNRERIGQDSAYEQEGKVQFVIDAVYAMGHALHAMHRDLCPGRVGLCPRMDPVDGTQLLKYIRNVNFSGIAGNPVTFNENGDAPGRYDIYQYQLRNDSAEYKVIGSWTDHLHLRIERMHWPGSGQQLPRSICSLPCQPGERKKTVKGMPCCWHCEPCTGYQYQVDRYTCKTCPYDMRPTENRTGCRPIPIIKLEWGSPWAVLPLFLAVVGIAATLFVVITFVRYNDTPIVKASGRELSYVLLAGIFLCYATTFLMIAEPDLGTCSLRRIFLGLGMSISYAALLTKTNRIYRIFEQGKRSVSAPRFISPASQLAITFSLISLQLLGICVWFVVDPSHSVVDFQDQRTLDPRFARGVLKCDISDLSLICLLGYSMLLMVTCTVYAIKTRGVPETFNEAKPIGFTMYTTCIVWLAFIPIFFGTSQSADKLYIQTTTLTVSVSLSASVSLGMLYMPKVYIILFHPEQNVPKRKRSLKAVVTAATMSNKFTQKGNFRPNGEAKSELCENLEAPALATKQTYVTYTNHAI
T2 sequence (Q14416 whole entry): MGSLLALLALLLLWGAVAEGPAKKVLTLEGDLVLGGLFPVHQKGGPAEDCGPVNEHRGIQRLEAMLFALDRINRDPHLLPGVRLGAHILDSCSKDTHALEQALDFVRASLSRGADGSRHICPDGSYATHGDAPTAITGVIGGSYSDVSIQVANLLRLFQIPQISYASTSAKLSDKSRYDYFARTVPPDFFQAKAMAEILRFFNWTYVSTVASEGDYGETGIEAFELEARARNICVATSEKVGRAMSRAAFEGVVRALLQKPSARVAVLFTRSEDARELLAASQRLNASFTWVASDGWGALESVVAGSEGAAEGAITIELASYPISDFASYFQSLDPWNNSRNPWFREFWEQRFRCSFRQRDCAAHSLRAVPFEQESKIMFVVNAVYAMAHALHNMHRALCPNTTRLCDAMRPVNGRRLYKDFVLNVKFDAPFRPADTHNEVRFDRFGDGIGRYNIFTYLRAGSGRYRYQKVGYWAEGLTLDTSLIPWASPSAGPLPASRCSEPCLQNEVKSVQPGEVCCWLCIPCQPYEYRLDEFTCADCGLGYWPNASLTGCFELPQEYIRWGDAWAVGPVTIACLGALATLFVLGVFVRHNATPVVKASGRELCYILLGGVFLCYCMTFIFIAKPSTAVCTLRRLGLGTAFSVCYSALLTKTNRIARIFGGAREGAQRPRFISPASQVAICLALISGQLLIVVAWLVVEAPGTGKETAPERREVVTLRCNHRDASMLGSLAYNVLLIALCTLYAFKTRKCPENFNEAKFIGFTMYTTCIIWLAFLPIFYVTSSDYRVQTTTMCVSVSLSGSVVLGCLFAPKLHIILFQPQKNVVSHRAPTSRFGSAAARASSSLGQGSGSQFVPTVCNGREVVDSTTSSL

Compound | EC50 [1] [nM] | Ki [2] [nM] | EC50 [3] [nM] | EC50 [4] [nM] | Activity [6] | Activity [8] | Activity [9] | Activity [10] | Activity [11] | Activity [12] | Activity [13] | Activity [14] | Cmax [15] [µg/mL] | AUC [19] [µg·h/mL] | Cp [20] [µg/mL] | Cp [24] [µg/mL] | Cp [26] [µg/mL] | Cp [29] [µg/mL] | Cp [31] [µg/mL] | Cp [33] [µg/mL] | further results
N[C@@]1(C(=O)O)C[S+]([O-])[C@H]2[C@H](C(=O)O)[C@H]21 (stereo in doubt; (-)-10) | 210 | 447 | 18.1 | > 100000 | – | – | – | – | – | – | – | – | – | – | – | – | – | – | – | – | Ki [5]: 508 nM
N[C@@]1(C(=O)O)C[S+]([O-])[C@H]2[C@H](C(=O)O)[C@H]21 (stereo in doubt; (+)-11) [listing 1 of 2 here] | – | – | – | – | inactive | inactive | inactive | inactive | inactive | inactive | inactive | inactive | – | – | – | – | – | – | – | – | Activity [7]: Active
N[C@@]1(C(=O)O)C[S+]([O-])[C@H]2[C@H](C(=O)O)[C@H]21 (stereo in doubt; (+)-11) [listing 2 of 2 here] | 1.4 | 0.17 | 0.089 | 3070 | – | – | – | – | – | – | – | – | 7.5 | 13 | 0.699 | 0.311 | 2.895 | 7.495 | 3.244 | 0.726 | Activity [16]: 98%; AUC(0-t) at 24 h [17]: 13 µg·h/mL; concentration at 24 h [18]: 0.003 µg/mL; concentration at 8 h [21]: 0.202 µg/mL; concentration at 16 h [22]: 0.034 µg/mL; Cmax [23]: 29 µg/mL; ED50 [25]: 2.3 mg/kg; Activity [27]: 98%; Tmax [28]: 30 min; Tmax [30]: 0 h; bioavailability [32]: 100%
N[C@@]1(C(=O)O)CS[C@H]2[C@H](C(=O)O)[C@H]21 | – | – | – | – | inactive | inactive | inactive | inactive | inactive | inactive | inactive | inactive | – | – | – | – | – | – | – | – | –
N[C@@]1(C(=O)O)C[S+]([O-])[C@H]2[C@H](C(=O)O)[C@H]21 (stereo in doubt; (-)-11) | – | – | – | – | – | – | – | – | – | – | – | – | 0.4 | 1.1 | 0.229 | 0.0718 | 0.258 | 0.325 | 0.367 | 0.077 | Tmax [34]: 60 min
